ChEMBL document CHEMBL1143610, “Applying linear interaction energy method for rational design of noncompetitive allosteric inhibitors of the sarco- and endoplasmic reticulum calcium-ATPase” (J Med Chem, 2005)

What follows are molecules tested against T1, Sarcoplasmic/endoplasmic reticulum calcium ATPase 1 (Homo sapiens, UniProt O14983) (assay: Inhibitory potency against sarco- endoplasmic reticulum calcium-ATPase in relative to thapsigargin (Experimental)).
Target sequence in this assay (O14983 whole entry, looked up): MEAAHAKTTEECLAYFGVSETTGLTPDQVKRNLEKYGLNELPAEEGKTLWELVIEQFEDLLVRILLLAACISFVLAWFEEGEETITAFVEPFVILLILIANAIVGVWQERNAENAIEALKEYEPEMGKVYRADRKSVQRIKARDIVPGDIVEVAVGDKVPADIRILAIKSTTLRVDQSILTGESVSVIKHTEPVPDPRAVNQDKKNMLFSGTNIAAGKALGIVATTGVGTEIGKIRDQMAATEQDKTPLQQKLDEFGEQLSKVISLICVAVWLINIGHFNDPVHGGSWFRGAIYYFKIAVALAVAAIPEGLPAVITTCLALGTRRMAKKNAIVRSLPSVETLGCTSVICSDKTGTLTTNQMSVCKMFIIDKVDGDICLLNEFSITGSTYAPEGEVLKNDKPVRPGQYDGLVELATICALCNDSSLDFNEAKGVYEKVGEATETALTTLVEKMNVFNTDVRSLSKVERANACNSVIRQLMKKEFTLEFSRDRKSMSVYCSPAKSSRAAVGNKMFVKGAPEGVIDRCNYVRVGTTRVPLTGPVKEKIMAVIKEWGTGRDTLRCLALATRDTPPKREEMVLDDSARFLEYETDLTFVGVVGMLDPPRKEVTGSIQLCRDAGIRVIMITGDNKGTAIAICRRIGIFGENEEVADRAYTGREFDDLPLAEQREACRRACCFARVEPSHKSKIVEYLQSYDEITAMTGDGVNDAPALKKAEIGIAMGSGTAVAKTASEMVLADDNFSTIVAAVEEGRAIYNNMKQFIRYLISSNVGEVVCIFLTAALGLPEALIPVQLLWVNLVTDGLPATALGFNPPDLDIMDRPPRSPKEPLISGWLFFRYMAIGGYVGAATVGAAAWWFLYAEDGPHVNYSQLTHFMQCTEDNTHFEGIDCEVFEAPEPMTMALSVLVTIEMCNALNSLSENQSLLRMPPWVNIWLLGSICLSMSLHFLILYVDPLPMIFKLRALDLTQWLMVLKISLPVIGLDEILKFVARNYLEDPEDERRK
`CCCCCCCC(=O)O[C@@H]1C(=O)C(C)=C2[C@H]1[C@@](C)(OC(C)=O)C[C@H](OC(=O)CCCCCCCCCCCNC(=O)CCC(N)C(=O)O)[C@@]1(O)[C@H]2OC(=O)[C@@]1(C)O` (some centres undefined) showed an RIC50 of 0.83. With `CCCCCCCC(=O)O[C@@H]1C(=O)C(C)=C2[C@H]1[C@@](C)(OC(C)=O)C[C@H](OC(=O)CCC(=O)Nc1ccc(C)c(N)c1)[C@@]1(O)[C@H]2OC(=O)[C@@]1(C)O` the RIC50 was 0.004. For `CCCCCCCC(=O)O[C@@H]1C(=O)C(C)=C2[C@H]1[C@@](C)(OC(C)=O)C[C@H](OC(=O)CCCCCCCCCCC(=O)O)[C@@]1(O)[C@H]2OC(=O)[C@@]1(C)O`, the RIC50 was 0.25. `CCCCCCCC(=O)O[C@@H]1C(=O)C(C)=C2[C@H]1[C@@](C)(OC(C)=O)C[C@H](OC(=O)CCCC(=O)O)[C@@]1(O)[C@H]2OC(=O)[C@@]1(C)O` gave an RIC50 of 0.02.

Each molecule was assayed against T1, Sarcoplasmic/endoplasmic reticulum calcium ATPase 1 (assay: Inhibitory potency against sarco- endoplasmic reticulum calcium-ATPase in relative to thapsigargin by using SGB-LIE method).
Procedure, shortened: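 SGB-LIE computation with a surface generalized Born continuum solvent. SERCA coordinates came from one TG-bound monomer of PDB 1IWO, truncated to the transmembrane domain, lumen and the near-membrane cytoplasmic part. Histidine protonation was set to favour H-bonds. Ligands were superimposed on bound TG, with O-8 side chains in the hydrophobic channel. Vacuum minimisation held protein atoms fixed except nonpolar H. LIE parameters were fitted to experimental data for 20 training analogues.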
Target sequence in this assay (O14983 whole entry, looked up): as above
Work on `CCCCCCCC(=O)O[C@@H]1C(=O)C(C)=C2[C@H]1[C@@](C)(OC(C)=O)C[C@H](OC(=O)CCCCCCCCCCCNC(=O)CCC(N)C(=O)O)[C@@]1(O)[C@H]2OC(=O)[C@@]1(C)O` (some centres undefined) yielded an RIC50 of 5. In the case of `CCCCCCCC(=O)O[C@@H]1C(=O)C(C)=C2[C@H]1[C@@](C)(OC(C)=O)C[C@H](OC(=O)CCC(=O)Nc1ccc(C)c(N)c1)[C@@]1(O)[C@H]2OC(=O)[C@@]1(C)O`, the RIC50 is reported as 0.0006. `CCCCCCCC(=O)O[C@@H]1C(=O)C(C)=C2[C@H]1[C@@](C)(OC(C)=O)C[C@H](OC(=O)CCCCCCCCCCC(=O)O)[C@@]1(O)[C@H]2OC(=O)[C@@]1(C)O` gave an RIC50 of 2.08. For `CCCCCCCC(=O)O[C@@H]1C(=O)C(C)=C2[C@H]1[C@@](C)(OC(C)=O)C[C@H](OC(=O)CCCC(=O)O)[C@@]1(O)[C@H]2OC(=O)[C@@]1(C)O`, the RIC50 was 0.31.

Each molecule was assayed against T1, Sarcoplasmic/endoplasmic reticulum calcium ATPase 1 (assay: Inhibitory potency against sarco- endoplasmic reticulum calcium-ATPase in relative to thapsigargin).
Target sequence in this assay (O14983 whole entry, looked up): as above
Molecule `C/C=C(/C)C(=O)O[C@H]1C(C)=C2[C@H]([C@@H]1OC(=O)CCCCCCC)[C@@](C)(OC(C)=O)C[C@H](OC(=O)CCCCCNC(=O)[C@@H](N)CC(C)C)[C@@]1(O)[C@H]2O[C@H](O)[C@@]1(C)O` has an RIC50 of 0.004. `C/C=C(/C)C(=O)O[C@H]1C(C)=C2[C@H]([C@@H]1OC(=O)CCCCCCC)[C@@](C)(OC(C)=O)C[C@H](OC(=O)CCCCCCCCCCN)[C@@]1(O)[C@H]2O[C@H](O)[C@@]1(C)O` was tested, and the RIC50 was 0.333. Work on `CCCCCCCCO[C@@H]1C(C)=C2[C@H]([C@@H]1OC(=O)CCCCCCC)[C@@](C)(OC(C)=O)C[C@H](OC(=O)CCC)[C@@]1(O)[C@H]2OC(=O)[C@@]1(C)O` yielded an RIC50 of 0.002. Work on `C/C=C(/C)C(=O)O[C@H]1C(C)=C2[C@H]([C@@H]1OC(=O)CCCCC)[C@@](C)(O)C[C@H](OC(=O)CCC)[C@@]1(O)[C@H]2O[C@H]2OC(C)(C)O[C@]21C` yielded an RIC50 of 0.002. Work on `C/C=C(\C)C(=O)O[C@H]1C(C)=C2[C@H]([C@@H]1OC(=O)CCCCCCC)[C@@](C)(OC(C)=O)C[C@H](OC(=O)CCC)[C@@]1(OC(C)=O)[C@H]2OC(=O)[C@@]1(C)OC(C)=O` yielded an RIC50 of 0.07. With `C/C=C(/C)C(=O)O[C@H]1C(C)=C2[C@H]([C@@H]1OC(=O)CCCCCCC)[C@@](C)(OC(C)=O)C[C@H](OC(=O)CCc1ccc(NC(=O)OC(C)(C)C)cc1)[C@@]1(O)[C@H]2O[C@H](O)[C@@]1(C)O` the RIC50 was 0.52. `C/C=C(/C)C(=O)O[C@H]1C(C)=C2[C@H]([C@@H]1OC(=O)CCCCCCC)[C@@](C)(OC(C)=O)C[C@H](OC(=O)/C=C/c1ccc(NC(=O)OC(C)(C)C)cc1)[C@@]1(O)[C@H]2O[C@H](O)[C@@]1(C)O` showed an RIC50 of 0.54. `C/C=C(/C)C(=O)O[C@H]1C(C)=C2[C@H]([C@@H]1OC(=O)CCCCCCC)[C@@](C)(OC(C)=O)C[C@H](OC(=O)CCCCCCN)[C@@]1(O)[C@H]2O[C@H](O)[C@@]1(C)O` was tested, and the RIC50 was 0.011. `C/C=C(\C)C(=O)O[C@H]1C(C)=C2[C@H]([C@@H]1OC(=O)CCCCCCC)[C@@](C)(OC(C)=O)C[C@H](OC(=O)CCC)[C@@]1(OC(C)=O)[C@H]2OC(=O)[C@@]1(C)O` gave an RIC50 of 0.36. For `C/C=C(/C)C(=O)O[C@H]1C(C)=C2[C@H]([C@@H]1OC(=O)CCCCCCC)[C@@](C)(OC(C)=O)C[C@H](OC(=O)CCCCCN)[C@@]1(O)[C@H]2O[C@H](O)[C@@]1(C)O`, the RIC50 was 0.01. `C/C=C(/C)C(=O)O[C@H]1C(C)=C2[C@H]([C@@H]1OC(=O)CCCCCCC)[C@@](C)(OC(C)=O)C[C@H](OC(=O)CCCCCCCCCCCNC(=O)[C@@H](N)CC(C)C)[C@@]1(O)[C@H]2O[C@H](O)[C@@]1(C)O` was tested, and the RIC50 was 0.294. For `CCCCCCCC(=O)O[C@@H]1C(=O)C(C)=C2[C@H]1[C@@](C)(OC(C)=O)C[C@H](OC(=O)CCC)[C@@]1(O)[C@H]2OC(=O)[C@@]1(C)O`, the RIC50 was 0.015. With `C/C=C(/C)C(=O)O[C@H]1C(C)=C2[C@H]([C@@H]1OC(=O)CCCCCCC)[C@@](C)(OC(C)=O)C[C@H](OC(=O)CCCCCCCCCCCNC(=O)[C@@H](N)CO)[C@@]1(O)[C@H]2O[C@H](O)[C@@]1(C)O` the RIC50 was 1.25. In the case of `C/C=C(/C)C(=O)O[C@H]1C(C)=C2[C@H]([C@@H]1OC(=O)CCCCCCC)[C@@](C)(O)C[C@H](OC(=O)CCCCCCC)[C@@]1(O)[C@H]2OC(O)[C@@]1(C)O` (some centres undefined), the RIC50 is reported as 0.08. Work on `C/C=C(/C)C(=O)O[C@H]1C(C)=C2[C@H]([C@@H]1OC(=O)CCCCCCC)[C@@](C)(OC(C)=O)C[C@H](OC(=O)c1ccc(N)cc1)[C@@]1(O)[C@H]2O[C@H](O)[C@@]1(C)O` yielded an RIC50 of 0.59. Molecule `C/C=C(/C)C(=O)O[C@H]1C(C)=C2[C@H]([C@@H]1OC(=O)CCCCCCC)[C@@](C)(OC(C)=O)C[C@H](OC(=O)CCc1ccc(N)cc1)[C@@]1(O)[C@H]2O[C@H](O)[C@@]1(C)O` has an RIC50 of 0.68. `CCCCCCCC(=O)O[C@H]1[C@H]2C(=C(C)[C@@H]1OC(=O)CCCCCCC)[C@@H]1OC(=O)[C@@](C)(O)[C@@]1(O)[C@@H](OC(=O)CCC)C[C@]2(C)OC(C)=O` gave an RIC50 of 0.09.

The molecules below were run against T1, Sarcoplasmic/endoplasmic reticulum calcium ATPase 1 (assay: Inhibitory activity against sarco- endoplasmic reticulum calcium-ATPase).
Target sequence in this assay (O14983 whole entry): as the sequence (O14983 whole entry, looked up) above
Work on `CCCCCCCC(=O)O[C@@H]1C(=O)C(C)=C2[C@H]1[C@@](C)(OC(C)=O)C[C@H](OC(=O)CCCCCCCCCCCNC(=O)CCC(N)C(=O)O)[C@@]1(O)[C@H]2OC(=O)[C@@]1(C)O` (some centres undefined) yielded an IC50 of 1.2 nM. `CCCCCCCC(=O)O[C@@H]1C(=O)C(C)=C2[C@H]1[C@@](C)(OC(C)=O)C[C@H](OC(=O)CCC(=O)Nc1ccc(C)c(N)c1)[C@@]1(O)[C@H]2OC(=O)[C@@]1(C)O` showed an IC50 of 9040 nM. `CCCCCCCC(=O)O[C@@H]1C(=O)C(C)=C2[C@H]1[C@@](C)(OC(C)=O)C[C@H](OC(=O)CCCCCCCCCCC(=O)O)[C@@]1(O)[C@H]2OC(=O)[C@@]1(C)O` gave an IC50 of 2.08 nM. `CCCCCCCC(=O)O[C@@H]1C(=O)C(C)=C2[C@H]1[C@@](C)(OC(C)=O)C[C@H](OC(=O)CCCC(=O)O)[C@@]1(O)[C@H]2OC(=O)[C@@]1(C)O` was tested, and the IC50 was 19.8 nM.
